Source: ChEMBL document CHEMBL1275417, “Biological activities of novel gyrase inhibitors of the aminocoumarin class” (Antimicrob Agents Chemother, 2008)
Values after ≈ are worked out from the molar mass of the structure shown. Active and inactive are the calls of the source. The calls are words filed in the database; no cut-off is given here.

Legend:
[1] = target: T1, Cell division inhibitor SulA (Escherichia coli K-12) (UniProt P0AFZ5); assay: Inhibition of Escherichia coli K-12 DNA sulA expressed in Escherichia coli DC2 assessed as compound concentration required for => 4-fold induction of luxCDABE operon by reported gene assay
T1 sequence (whole entry): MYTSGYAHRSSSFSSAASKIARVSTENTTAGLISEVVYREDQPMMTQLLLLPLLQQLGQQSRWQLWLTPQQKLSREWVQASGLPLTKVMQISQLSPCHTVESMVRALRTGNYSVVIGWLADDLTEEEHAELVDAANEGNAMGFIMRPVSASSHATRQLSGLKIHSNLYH
Summary of the method: (§1)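 E. coli DC2 carrying a gyrA or sulA promoter–luxCDABE (Photorhabdus) fusion plasmid. Grown overnight at 37°C in LB with 2 μg/ml tetracycline, then diluted 1:100 in LB without tetracycline and precultured 1.5 h at 37°C. Compounds were added from DMSO stocks to 1% final DMSO and incubated 5 h at 37°C. Bioluminescence was divided by A595, and induction factor is the treated/untreated ratio. The value is the lowest test concentration giving ≥4-fold induction.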

[2] = target: DNA gyrase (Escherichia coli); assay: Inhibition of Escherichia coli JM109 DNA gyrase assessed as DNA triple helix formation by supercoiling assay
[3] = target: DNA gyrase subunit A (Escherichia coli K-12) (UniProt P0AES4); assay: Inhibition of Escherichia coli K-12 DNA gyrase A expressed in Escherichia coli DC2 assessed as compound concentration required for => 4-fold induction of luxCDABE operon by reported gene assay; summary of the method: as §1
DNA gyrase subunit B = DNA gyrase subunit B (Escherichia coli, UniProt P0AES6); assay: Inhibition of Escherichia coli JM109 DNA gyrase subunit B assessed as ATP hydrolysis by ATPase assay
Pseudomonas aeruginosa [4] = assay: Antibacterial activity against Pseudomonas aeruginosa K799/WT by broth microdilution method; format: functional
Escherichia coli [5] = assay: Antibacterial activity against Escherichia coli DC2 by broth microdilution method; format: functional
Escherichia coli [6] = assay: Antibacterial activity against Escherichia coli UB1005 by broth microdilution method; format: functional
Klebsiella pneumoniae = assay: Antibacterial activity against Klebsiella pneumoniae ATCC 27736 by broth microdilution method; format: functional
Staphylococcus aureus [7] = assay: Antibacterial activity against Staphylococcus aureus ATCC 43300 by broth microdilution method; format: functional
Enterococcus faecium = assay: Antibacterial activity against Enterococcus faecium ATCC 19434 by broth microdilution method; format: functional
Enterococcus faecalis = assay: Antibacterial activity against Enterococcus faecalis ATCC 29212 by broth microdilution method; format: functional
Escherichia coli [8] = assay: Antibacterial activity against Escherichia coli ATCC 25922 by broth microdilution method; format: functional
Staphylococcus aureus [9] = assay: Antibacterial activity against Staphylococcus aureus 80CR5 by broth microdilution method; format: functional
Staphylococcus aureus [10] = assay: Antibacterial activity against Staphylococcus aureus ATCC 29213 by broth microdilution method; format: functional
Pseudomonas aeruginosa [11] = assay: Antibacterial activity against Pseudomonas aeruginosa ATCC 27853 by broth microdilution method; format: functional
Pseudomonas aeruginosa [12] = assay: Antibacterial activity against Pseudomonas aeruginosa K799/61 by broth microdilution method; format: functional
Streptococcus pneumoniae [13] = assay: Antibacterial activity against Streptococcus pneumoniae SL336-T by broth microdilution method; format: functional
Streptococcus pneumoniae [14] = assay: Antibacterial activity against Streptococcus pneumoniae ATCC 49619 by broth microdilution method; format: functional
Streptococcus pneumoniae [15] = assay: Antibacterial activity against Streptococcus pneumoniae TUPELO by broth microdilution method; format: functional

Sequence of DNA gyrase subunit A (Escherichia coli K-12) (P0AES4 whole entry): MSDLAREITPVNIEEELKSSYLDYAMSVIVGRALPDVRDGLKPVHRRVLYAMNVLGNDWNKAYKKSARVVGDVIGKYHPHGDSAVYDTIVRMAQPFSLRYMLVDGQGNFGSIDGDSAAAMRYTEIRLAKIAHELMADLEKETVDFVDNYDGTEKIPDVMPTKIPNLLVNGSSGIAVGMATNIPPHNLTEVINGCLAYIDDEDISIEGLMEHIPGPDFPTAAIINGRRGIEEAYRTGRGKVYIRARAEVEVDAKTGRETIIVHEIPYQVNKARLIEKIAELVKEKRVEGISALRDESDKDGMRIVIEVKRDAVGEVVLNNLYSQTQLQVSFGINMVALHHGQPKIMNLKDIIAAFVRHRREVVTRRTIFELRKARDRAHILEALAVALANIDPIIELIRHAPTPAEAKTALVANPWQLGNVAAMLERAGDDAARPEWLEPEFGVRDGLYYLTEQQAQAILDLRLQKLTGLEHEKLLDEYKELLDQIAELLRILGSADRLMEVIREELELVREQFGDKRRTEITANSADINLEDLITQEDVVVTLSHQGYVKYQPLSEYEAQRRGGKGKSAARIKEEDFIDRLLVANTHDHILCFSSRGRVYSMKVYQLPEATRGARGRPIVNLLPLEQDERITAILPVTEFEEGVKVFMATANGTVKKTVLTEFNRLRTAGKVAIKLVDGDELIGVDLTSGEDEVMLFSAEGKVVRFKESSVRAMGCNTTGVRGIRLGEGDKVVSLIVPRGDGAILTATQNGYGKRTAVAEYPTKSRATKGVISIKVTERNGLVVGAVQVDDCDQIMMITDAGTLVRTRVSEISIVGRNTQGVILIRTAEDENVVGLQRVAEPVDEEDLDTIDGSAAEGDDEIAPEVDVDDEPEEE

Compound | Activity [1] | IC50 [2] | Activity [3] | IC50 (DNA gyrase subunit B) | MIC (Pseudomonas aeruginosa [4]) | MIC (Escherichia coli [5]) | MIC (Escherichia coli [6]) | MIC (Klebsiella pneumoniae) | MIC (Staphylococcus aureus [7]) | MIC (Enterococcus faecium) | MIC (Enterococcus faecalis) | MIC (Escherichia coli [8]) | MIC (Staphylococcus aureus [9]) | MIC (Staphylococcus aureus [10]) | MIC (Pseudomonas aeruginosa [11]) | MIC (Pseudomonas aeruginosa [12]) | MIC (Streptococcus pneumoniae [13]) | MIC (Streptococcus pneumoniae [14]) | MIC (Streptococcus pneumoniae [15])
CO[C@@H]1[C@@H](O)[C@@H](OC(=O)c2ccc(C)[nH]2)[C@H](Oc2ccc3c(O)c(NC(=O)c4cc(C)c(O)c(C)c4)c(=O)oc3c2Cl)OC1(C)C | 100 µM | 320 nM | 100 µM | 376 nM | – | – | – | – | – | – | – | – | – | – | – | – | – | – | –
CO[C@@H]1[C@@H](OC(=O)c2ccc(C)[nH]2)[C@@H](O)[C@H](Oc2ccc3c(O)c(NC(=O)c4ccccc4)c(=O)oc3c2C)OC1(C)C | 6.3 µM | – | 6.3 µM | 131 nM | – | – | – | – | – | – | – | – | – | – | – | – | – | – | –
CO[C@@H]1[C@@H](OC(=O)c2ccc(C)[nH]2)[C@@H](O)[C@H](Oc2ccc3c(O)c(NC(=O)c4ccc(N)c(C)c4)c(=O)oc3c2C)OC1(C)C | 50 µM | 44 nM | 25 µM | 152 nM | > 32 µg/mL | > 32 µg/mL | > 32 µg/mL | > 32 µg/mL | 1 µg/mL (≈ 1.61 µM) | > 32 µg/mL | 8 µg/mL (≈ 12.9 µM) | > 32 µg/mL | > 32 µg/mL | 1 µg/mL (≈ 1.61 µM) | > 32 µg/mL | 4 µg/mL (≈ 6.43 µM) | 4 µg/mL (≈ 6.43 µM) | 4 µg/mL (≈ 6.43 µM) | 4 µg/mL (≈ 6.43 µM)
CO[C@@H]1[C@@H](OC(=O)c2ccc(C)[nH]2)[C@@H](O)[C@H](Oc2ccc3c(O)c(NC(=O)/C=C/c4ccccc4)c(=O)oc3c2C)OC1(C)C | 50 µM | – | inactive | 106 nM | – | – | – | – | – | – | – | – | – | – | – | – | – | – | –
COc1cc(C(=O)Nc2c(O)c3ccc(O[C@@H]4OC(C)(C)[C@H](OC)[C@@H](O)[C@H]4OC(=O)c4ccc(C)[nH]4)c(Cl)c3oc2=O)ccc1O | 100 µM | 460 nM | inactive | 891 nM | – | – | – | – | – | – | – | – | – | – | – | – | – | – | –
CO[C@@H]1[C@@H](OC(=O)c2ccc(C)[nH]2)[C@@H](O)[C@H](Oc2ccc3c(O)c(NC(=O)c4ccc(SC)cc4)c(=O)oc3c2Cl)OC1(C)C | 12.5 µM | 20 nM | 3.1 µM | 84 nM | > 32 µg/mL | 8 µg/mL (≈ 12.1 µM) | > 32 µg/mL | > 32 µg/mL | 0.25 µg/mL (≈ 0.379 µM) | > 32 µg/mL | 32 µg/mL (≈ 48.6 µM) | > 32 µg/mL | 32 µg/mL (≈ 48.6 µM) | 0.125 µg/mL (≈ 0.19 µM) | > 32 µg/mL | 2 µg/mL (≈ 3.03 µM) | 4 µg/mL (≈ 6.07 µM) | 2 µg/mL (≈ 3.03 µM) | 16 µg/mL (≈ 24.3 µM)
CO[C@@H]1[C@@H](O)[C@@H](OC(=O)c2ccc(C)[nH]2)[C@H](Oc2ccc3c(O)c(NC(=O)c4ccc(SC)cc4)c(=O)oc3c2Cl)OC1(C)C | 12.5 µM | – | inactive | 280 nM | – | – | – | – | – | – | – | – | – | – | – | – | – | – | –
COc1cc(C(=O)Nc2c(O)c3ccc(O[C@@H]4OC(C)(C)[C@H](OC)[C@@H](OC(=O)c5ccc(C)[nH]5)[C@H]4O)cc3oc2=O)ccc1O | 25 µM | 75 nM | 25 µM | 185 nM | – | – | – | – | – | – | – | – | – | – | – | – | – | – | –
CCCc1cc(C(=O)Nc2c(O)c3ccc(O[C@@H]4OC(C)(C)[C@H](OC)[C@@H](OC(=O)c5ccc(C)[nH]5)[C@H]4O)c(C)c3oc2=O)ccc1O | 1.6 µM | 19 nM | 3.1 µM | 84 nM | > 32 µg/mL | 8 µg/mL (≈ 12.3 µM) | > 32 µg/mL | > 32 µg/mL | ≤ 0.06 µg/mL | > 32 µg/mL | 16 µg/mL (≈ 24.6 µM) | > 32 µg/mL | 32 µg/mL (≈ 49.2 µM) | ≤ 0.06 µg/mL | > 32 µg/mL | 0.5 µg/mL (≈ 0.768 µM) | 2 µg/mL (≈ 3.07 µM) | 2 µg/mL (≈ 3.07 µM) | 4 µg/mL (≈ 6.15 µM)
CO[C@@H]1[C@@H](O)[C@@H](OC(=O)c2ccc(C)[nH]2)[C@H](Oc2ccc3c(O)c(NC(=O)/C=C/c4ccccc4)c(=O)oc3c2Cl)OC1(C)C | inactive | 1200 nM | > 100 µM | 598 nM | – | – | – | – | – | – | – | – | – | – | – | – | – | – | –
CO[C@@H]1[C@@H](O)[C@@H](O)[C@H](Oc2ccc3c(O)c(NC(=O)c4cc(C)c(O)c(C)c4)c(=O)oc3c2C)OC1(C)C | inactive | – | inactive | > 10000 nM | – | – | – | – | – | – | – | – | – | – | – | – | – | – | –
CO[C@@H]1[C@@H](O)[C@@H](OC(=O)c2ccc(C)[nH]2)[C@H](Oc2ccc3c(O)c(NC(=O)c4ccc(N)c(C)c4)c(=O)oc3c2C)OC1(C)C | 100 µM | 190 nM | > 100 µM | 784 nM | – | – | – | – | – | – | – | – | – | – | – | – | – | – | –
